From ChEMBL document CHEMBL4145462, “Nitrogen-containing ecdysteroid derivatives vs. multi-drug resistance in cancer: Preparation and antitumor activity of oximes, oxime ethers and a lactam” (Eur J Med Chem, 2018)

Legend:
MDA-MB-231 = experiment: Antiproliferative activity against human MDA-MB-231 cells after 72 hrs by MTT assay; type: functional, cell-based; conditions: MDA-MB-231, 72 h
Outline: (§1)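 Cells grown in MEM with 10% FCS, 1% non-essential amino acids and 1% penicillin-streptomycin. Seeded at 5000 cells/well, exposed to 0.1–30.0 µM compound for 72 h. MTT (5 mg/ml solution) was then added for 4 h, formazan dissolved in DMSO, and absorbance read at 545 nm. Cisplatin served as positive control. IC50 came from sigmoidal dose–response fits (log inhibitor vs normalized response, variable slope).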

[1] = Synergistic cytotoxicity against mouse L5178 cells assessed as combination index at ED50 using 600:1 test compound to doxorubicin ratio after 48 hrs by MTT-based checkerboard microplate method; type: functional
Outline: (§2)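 Checkerboard microplate combinations of compound with doxorubicin at constant molar ratios. 5 × 10^4 cells/well in McCoy's 5A, 48 h at 37°C, 5% CO2. MTT added to 0.5 mg/mL final for 4 h, SDS/HCl overnight, OD read at 540 and 630 nm. Combination indices derived per ratio for 50%, 75% and 90% growth inhibition by median-effect analysis.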

[2] = Synergistic cytotoxicity against mouse L5178 cells assessed as combination index at ED75 using 600:1 test compound to doxorubicin ratio after 48 hrs by MTT-based checkerboard microplate method; type: functional; outline: as §2
[3] = Synergistic cytotoxicity against mouse L5178 cells assessed as combination index at ED75 using 150:1 test compound to doxorubicin ratio after 48 hrs by MTT-based checkerboard microplate method; type: functional; outline: as §2
[4] = Synergistic cytotoxicity against mouse L5178 cells assessed as combination index at ED90 using 300:1 test compound to doxorubicin ratio after 48 hrs by MTT-based checkerboard microplate method; type: functional; outline: as §2
[5] = Synergistic cytotoxicity against mouse L5178 cells expressing human ABCB1 assessed as combination index at ED90 using 7.5:1 test compound to doxorubicin ratio after 48 hrs by MTT-based checkerboard microplate method; type: functional; outline: as §2
MCF7 = experiment: Antiproliferative activity against human MCF7 cells after 72 hrs by MTT assay; type: functional, cell-based; conditions: MCF7, 72 h; outline: as §1
SiHa = experiment: Antiproliferative activity against human SiHa cells after 72 hrs by MTT assay; type: functional, cell-based; outline: as §1
[6] = Synergistic cytotoxicity against mouse L5178 cells expressing human ABCB1 assessed as combination index at ED50 using 7.5:1 test compound to doxorubicin ratio after 48 hrs by MTT-based checkerboard microplate method; type: functional; outline: as §2
[7] = Synergistic cytotoxicity against mouse L5178 cells expressing human ABCB1 assessed as combination index at ED50 using 3.75:1 test compound to doxorubicin ratio after 48 hrs by MTT-based checkerboard microplate method; type: functional; outline: as §2
[8] = Synergistic cytotoxicity against mouse L5178 cells assessed as combination index at ED75 using 37.5:1 test compound to doxorubicin ratio after 48 hrs by MTT-based checkerboard microplate method; type: functional; outline: as §2
[9] = Cytotoxicity against mouse L5178 cells after 48 hrs by MTT assay; type: functional, cell-based; conditions: L5178, 48 h
Outline: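 Parental mouse lymphoma L5178 and the MDR line made by pHa MDR1/A retrovirus transfection, selected with 60 µg/L colchicine. Grown in McCoy's 5A with horse serum at 37°C, 5% CO2. 5 x 10^4 cells/well, serial compound dilutions, 48 h. MTT added to 0.5 mg/mL final for 4 h, then 10% SDS in 0.01 M HCl overnight, OD read at 540 and 630 nm. IC50 taken as median cytotoxic activity (Dm) from control lanes of checkerboard plates, n=2.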

[10] = Synergistic cytotoxicity against mouse L5178 cells assessed as combination index at ED50 using 75:1 test compound to doxorubicin ratio after 48 hrs by MTT-based checkerboard microplate method; type: functional; outline: as §2
[11] = Synergistic cytotoxicity against mouse L5178 cells expressing human ABCB1 assessed as combination index at ED75 using 7.5:1 test compound to doxorubicin ratio after 48 hrs by MTT-based checkerboard microplate method; type: functional; outline: as §2
[12] = Synergistic cytotoxicity against mouse L5178 cells assessed as combination index at ED90 using 150:1 test compound to doxorubicin ratio after 48 hrs by MTT-based checkerboard microplate method; type: functional; outline: as §2
[13] = Synergistic cytotoxicity against mouse L5178 cells expressing human ABCB1 assessed as combination index at ED90 using 30:1 test compound to doxorubicin ratio after 48 hrs by MTT-based checkerboard microplate method; type: functional; outline: as §2
ABCB1 (P-glycoprotein) = ABCB1 (P-glycoprotein) (Homo sapiens, UniProt P08183); experiment: Inhibition of human ABCB1 expressed in mouse L5178 cells assessed as increase in rhodamine-123 accumulation at 20 uM after 10 mins by flow cytometric analysis relative to control; type: cell-based; conditions: mouse L5178 cells expressing human ABCB1, probe rhodamine-123
Outline: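 Cells at 2 × 10^6/mL were preincubated 10 min with compound. Rhodamine 123 then added to 5.2 µM final, 20 min at 37 °C. Cells washed twice in PBS, resuspended and read by flow cytometry. Percent inhibition was scaled between MDR-cell accumulation (0%) and parental L5178 accumulation (100%). Controls: 100 nM tariquidar (positive) and 2% DMSO (negative).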

[14] = Synergistic cytotoxicity against mouse L5178 cells assessed as combination index at ED90 using 37.5:1 test compound to doxorubicin ratio after 48 hrs by MTT-based checkerboard microplate method; type: functional; outline: as §2
[15] = Synergistic cytotoxicity against mouse L5178 cells assessed as combination index at ED75 using 75:1 test compound to doxorubicin ratio after 48 hrs by MTT-based checkerboard microplate method; type: functional; outline: as §2
[16] = Synergistic cytotoxicity against mouse L5178 cells assessed as combination index at ED50 using 300:1 test compound to doxorubicin ratio after 48 hrs by MTT-based checkerboard microplate method; type: functional; outline: as §2
[17] = Synergistic cytotoxicity against mouse L5178 cells expressing human ABCB1 assessed as combination index at ED75 using 15:1 test compound to doxorubicin ratio after 48 hrs by MTT-based checkerboard microplate method; type: functional; outline: as §2
[18] = Synergistic cytotoxicity against mouse L5178 cells expressing human ABCB1 assessed as combination index at ED75 using 3.75:1 test compound to doxorubicin ratio after 48 hrs by MTT-based checkerboard microplate method; type: functional; outline: as §2
HeLa = experiment: Antiproliferative activity against human HeLa cells after 72 hrs by MTT assay; type: functional, cell-based; outline: as §1
[19] = Synergistic cytotoxicity against mouse L5178 cells assessed as combination index at ED90 using 600:1 test compound to doxorubicin ratio after 48 hrs by MTT-based checkerboard microplate method; type: functional; outline: as §2
[20] = Synergistic cytotoxicity against mouse L5178 cells assessed as combination index at ED90 using 75:1 test compound to doxorubicin ratio after 48 hrs by MTT-based checkerboard microplate method; type: functional; outline: as §2
[21] = Synergistic cytotoxicity against mouse L5178 cells expressing human ABCB1 assessed as combination index at ED90 using 15:1 test compound to doxorubicin ratio after 48 hrs by MTT-based checkerboard microplate method; type: functional; outline: as §2
[22] = Synergistic cytotoxicity against mouse L5178 cells expressing human ABCB1 assessed as combination index at ED90 using 60:1 test compound to doxorubicin ratio after 48 hrs by MTT-based checkerboard microplate method; type: functional; outline: as §2
[23] = Synergistic cytotoxicity against mouse L5178 cells expressing human ABCB1 assessed as combination index at ED75 using 60:1 test compound to doxorubicin ratio after 48 hrs by MTT-based checkerboard microplate method; type: functional; outline: as §2

Sequence of ABCB1 (P-glycoprotein) (P08183 whole entry): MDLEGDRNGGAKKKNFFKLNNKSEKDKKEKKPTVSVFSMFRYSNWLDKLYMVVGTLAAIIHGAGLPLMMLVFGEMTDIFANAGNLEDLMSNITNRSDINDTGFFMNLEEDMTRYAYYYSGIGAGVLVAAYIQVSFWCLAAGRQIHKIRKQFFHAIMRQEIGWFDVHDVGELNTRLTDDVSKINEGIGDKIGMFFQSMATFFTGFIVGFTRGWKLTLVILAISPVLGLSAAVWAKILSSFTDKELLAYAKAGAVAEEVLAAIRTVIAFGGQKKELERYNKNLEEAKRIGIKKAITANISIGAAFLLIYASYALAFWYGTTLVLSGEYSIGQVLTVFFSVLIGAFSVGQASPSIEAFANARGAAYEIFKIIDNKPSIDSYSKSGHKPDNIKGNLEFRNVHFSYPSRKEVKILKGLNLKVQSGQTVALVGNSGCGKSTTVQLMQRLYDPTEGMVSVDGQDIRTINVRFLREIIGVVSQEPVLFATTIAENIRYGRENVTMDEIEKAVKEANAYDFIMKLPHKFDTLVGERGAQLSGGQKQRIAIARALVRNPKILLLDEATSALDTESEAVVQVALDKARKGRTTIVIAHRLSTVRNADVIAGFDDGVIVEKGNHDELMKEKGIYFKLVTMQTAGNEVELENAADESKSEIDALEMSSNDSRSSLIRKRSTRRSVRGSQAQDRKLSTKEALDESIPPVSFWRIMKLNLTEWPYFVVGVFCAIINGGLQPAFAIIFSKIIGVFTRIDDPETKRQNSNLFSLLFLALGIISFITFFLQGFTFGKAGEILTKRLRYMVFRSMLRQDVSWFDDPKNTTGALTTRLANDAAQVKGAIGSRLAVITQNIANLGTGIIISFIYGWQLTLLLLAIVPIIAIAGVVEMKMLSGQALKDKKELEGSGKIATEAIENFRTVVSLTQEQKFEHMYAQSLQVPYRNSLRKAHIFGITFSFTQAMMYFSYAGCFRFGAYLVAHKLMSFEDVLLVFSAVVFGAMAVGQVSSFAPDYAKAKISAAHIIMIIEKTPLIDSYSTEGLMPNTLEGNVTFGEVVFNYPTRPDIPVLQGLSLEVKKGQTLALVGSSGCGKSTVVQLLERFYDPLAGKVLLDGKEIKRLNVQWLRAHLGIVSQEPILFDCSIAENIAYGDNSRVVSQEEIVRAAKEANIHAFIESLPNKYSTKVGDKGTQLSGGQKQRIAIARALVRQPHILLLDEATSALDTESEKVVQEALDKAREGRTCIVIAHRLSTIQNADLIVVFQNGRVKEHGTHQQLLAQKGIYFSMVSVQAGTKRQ

Work on `CCO/N=C1/C=C2[C@H](CC[C@]3(C)[C@@H]([C@@]4(C)OC(C)(C)O[C@@H]4CCC(C)(C)O)CC[C@@]23O)[C@@]2(C)C[C@@H]3OC(C)(C)O[C@@H]3C[C@@H]12` yielded an IC50 (MDA-MB-231) of 25.1 µM, a CI [1] of 0.75 and a CI [2] of 0.83. It also gave a CI [3] of 0.67, a CI [4] of 0.98 and a CI [5] of 0.17. The IC50 (MCF7) was 13.1 µM, the IC50 (SiHa) was greater than 30 µM and the CI [6] was 0.19. It also gave a CI [7] of 0.27, a CI [8] of 0.52 and an IC50 [9] of 37.3 µM. It also gave a CI [10] of 0.58, a CI [11] of 0.16 and a CI [12] of 0.73. For the same molecule, the CI [13] was 0.26, the inhibition at 10 min, 20 µM (ABCB1 (P-glycoprotein)) was 75% and the CI [14] was 0.45. It also gave a CI [15] of 0.58, a CI [16] of 0.8 and a CI [17] of 0.17. The CI [18] was 0.16, the IC50 (HeLa) was 29.1 µM and the CI [19] was 0.94. For the same molecule, the CI [20] was 0.58 and the CI [21] was 0.19.
In the case of `CO/N=C1/C=C2C3=CC[C@H]([C@@]4(C)OC(C)(C)O[C@@H]4CCC(C)(C)O)[C@@]3(C)CC[C@@H]2[C@@]2(C)C[C@@H]3OC(C)(C)O[C@@H]3C[C@@H]12`, the IC50 (MDA-MB-231) is reported as 26 µM, the CI [1] is reported as 1.14 and the CI [22] is reported as 0.36. It also gave a CI [2] of 1.2, a CI [3] of 0.67 and a CI [4] of 0.87. It also gave a CI [5] of 0.15, an IC50 (MCF7) of 18 µM and an IC50 (SiHa) greater than 30 µM. The CI [6] was 0.17, the CI [7] was 0.2 and the CI [8] was 0.47. For the same molecule, the IC50 [9] was 46 µM, the CI [10] was 0.69 and the CI [11] was 0.16. The CI [12] was 0.64, the CI [23] was 0.34 and the CI [13] was 0.24. The inhibition at 10 min, 20 µM (ABCB1 (P-glycoprotein)) was 106%, the CI [14] was 0.31 and the CI [15] was 0.5. It also gave a CI [16] of 0.85, a CI [17] of 0.17 and a CI [18] of 0.17. It also gave an IC50 (HeLa) of 15.4 µM, a CI [19] of 1.3 and a CI [20] of 0.39. It also gave a CI [21] of 0.16.
In the case of `C=CCO/N=C1/C=C2[C@H](CC[C@]3(C)[C@@H]([C@@]4(C)OC(C)(C)O[C@@H]4CCC(C)(C)O)CC[C@@]23O)[C@@]2(C)C[C@@H]3OC(C)(C)O[C@@H]3C[C@@H]12`, the IC50 (MDA-MB-231) is reported as 26.9 µM, the CI [22] is reported as 0.35 and the CI [3] is reported as 0.99. The CI [4] was 1.55, the CI [5] was 0.19 and the IC50 (MCF7) was 17.2 µM. It also gave an IC50 (SiHa) greater than 30 µM, a CI [6] of 0.2 and a CI [7] of 0.23. For the same molecule, the CI [8] was 1.11, the IC50 [9] was 36.7 µM and the CI [10] was 0.7. The CI [11] was 0.19, the CI [12] was 1.31 and the CI [23] was 0.32. The CI [13] was 0.25, the inhibition at 10 min, 20 µM (ABCB1 (P-glycoprotein)) was 81.8% and the CI [14] was 1.2. It also gave a CI [15] of 0.83, a CI [16] of 0.93 and a CI [17] of 0.16. The CI [18] was 0.19, the IC50 (HeLa) was 17.6 µM and the CI [20] was 1.03. For the same molecule, the CI [21] was 0.17.
`CCO/N=C1/C=C2C3=CC[C@H]([C@@]4(C)OC(C)(C)O[C@@H]4CCC(C)(C)O)[C@@]3(C)CC[C@@H]2[C@@]2(C)C[C@@H]3OC(C)(C)O[C@@H]3C[C@@H]12` gave an IC50 (MDA-MB-231) of 26 µM, a CI [1] of 1.21 and a CI [22] of 0.37. For the same molecule, the CI [2] was 1.1, the CI [3] was 0.48 and the CI [4] was 0.74. It also gave a CI [5] of 0.11, an IC50 (MCF7) of 19.6 µM and an IC50 (SiHa) greater than 30 µM. The CI [6] was 0.21, the CI [7] was 0.25 and the CI [8] was 0.66. The IC50 [9] was 53.2 µM, the CI [10] was 0.49 and the CI [11] was 0.14. It also gave a CI [12] of 0.56, a CI [23] of 0.36 and a CI [13] of 0.2. It also gave an inhibition at 10 min, 20 µM (ABCB1 (P-glycoprotein)) of 108%, a CI [14] of 0.6 and a CI [15] of 0.5. For the same molecule, the CI [16] was 0.59, the CI [17] was 0.18 and the CI [18] was 0.14. The IC50 (HeLa) was 30 µM, the CI [19] was 1 and the CI [20] was 0.52. For the same molecule, the CI [21] was 0.18.
